Assay results as given in the EternaBench riboswitch data.

Legend:
MS2 coat protein [1] = assay: apparent Kd, MS2 coat protein; higher = weaker binding; RNA-MaP array; tryptophan 2.4 mM where present
Summary of the method: (§1)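 The titrant was SNAP-549-labelled MS2 coat protein, run from 0.7 or 1.5 nM in doubling steps to 3 µM. It was applied to designs transcribed by stalled E. coli RNA polymerase on Illumina sequencing-chip clusters, without ligand first and then with constant ligand, in 100 mM Tris-HCl pH 7.5, 80 mM KCl, 4 mM MgCl2, BSA, DTT, yeast tRNA and Tween-20. The apparent Kd is the median of filtered per-cluster binding-curve fits, with green signal normalised to red-channel RNA signal and control-cluster median Fmax.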

MS2 coat protein [2] = assay: apparent Kd, MS2 coat protein; higher = weaker binding; RNA-MaP array; theophylline 2 mM where present
Summary of the method: as §1

[3] = designed as: ON switch for tryptophan, no ligand
[4] = ligand present: tryptophan, designed as: ON switch for tryptophan
[5] = designed as: OFF switch for tryptophan, no ligand
[6] = ligand present: tryptophan, designed as: OFF switch for tryptophan
[7] = designed as: OFF switch for theophylline, no ligand
[8] = ligand present: theophylline, designed as: OFF switch for theophylline
[9] = designed as: ON switch for theophylline, no ligand
[10] = ligand present: theophylline, designed as: ON switch for theophylline

Sequence	apparent Kd (MS2 coat protein [2]; [7])	apparent Kd (MS2 coat protein [2]; [8])	apparent Kd (MS2 coat protein [2]; [9])	apparent Kd (MS2 coat protein [2]; [10])	other results
GGAUGGAACUCGGCCGCCACUGGUGAUCCUAAUGUACAUGAGGAUCACCCAUGUACAUGAGAAGAUAGGACCGGGAGAUAACAUG					apparent Kd (MS2 coat protein [1]; [3]): 27.7 nM; apparent Kd (MS2 coat protein [1]; [4]): 19.8 nM
GGGAGGGAGGCGGCCGCCACUGAUUUUCAUAUAUAUAUAACAUGAGGAUCACCCAUGUAGAUAUACAGGACCGGGCCUUUUUUUU					apparent Kd (MS2 coat protein [1]; [3]): 20.4 nM; apparent Kd (MS2 coat protein [1]; [4]): 19.5 nM
GGUAUGUAUUCGGAAACGAAUGCAUACCAACGAGGACCGGUACGGCCGCCACUCGGCCGUGAUCAACAUGAGGAUCACCCAUGUA					apparent Kd (MS2 coat protein [1]; [5]): 15.8 nM; apparent Kd (MS2 coat protein [1]; [6]): 26.8 nM
GGUUACUCUACGGCCGCCACUGAACAUGAGGAUCACCCAUGUAAUGUUCAGACGUCUUUAGACGACAGGACCGGGUAGUGUAACC					apparent Kd (MS2 coat protein [1]; [3]): 178 nM; apparent Kd (MS2 coat protein [1]; [4]): 151 nM
GGUUACUCUACGGCCGCCACUGUAAUGUAAAGAUUCCUGUACAUGACAUGAGGAUCACCCAUGUGCAGGACCGGGUAGUGUAACC					apparent Kd (MS2 coat protein [1]; [3]): 194 nM; apparent Kd (MS2 coat protein [1]; [4]): 52.6 nM
GUCUUGGGAUCGGCCGCCACUACAUGAGGAUCACCCAUGUGGACAAAUAGGGUUUUUAAGCUCGGUAGGACCGGGAUUCGGACAU					apparent Kd (MS2 coat protein [1]; [5]): 12.9 nM; apparent Kd (MS2 coat protein [1]; [6]): 56.9 nM
UACAUGAGGAUCACCCAUGUAUAGAGGGAUACCAGUGUCAGUGAGCACCCUUGGCAGCCCGCGAACAAUGGGUGCGCUAAAUAGU	30.4 nM	56.9 nM			
UACAUGAGGAUCACCCAUGUAUGAAUAGAUACCAGAUAAAAUAAGGUCCCUUGGCAGCUAGUGAAUAAAGGGUGGGUAAAAUAAU	9.22 nM	9.51 nM			
UACAUGAGGAUCACCCAUGUAUGAAUGGAUACCAGAUAAAAUAAGGUCCCUUGGCAGCUAGUGAAUCGAGGGUGGGUAUCAUGUU	10.5 nM	11.2 nM			
UCACGAGGCCUGGAUACCAGCGACAUGAGGAUCACCCAUGUAUGAGGAUCAGCCAUGUUAUGCCCUUGGCAGCCACGAAGGUCAU	14.6 nM	94.5 nM			
UCCACAUGAGGAUCACCCAUGUAAUCAGAUACCAGUGACGAAAGUCACCCUUGGCAGCUGAUUACUUUAGUUCGAGGGUGUUUGA	102 nM	202 nM			
UCGCAUUGCUCAGAUACCAGACAUGAGGAUCACCCAUGUACCAAGGUAACCGAAAGGCAUGUCCCUUGGCAGCUGAGCAAUGCGU	12.1 nM	225 nM			
UCGCAUUGCUGCGAUACCAGACAUGAGGAUCACCCAUGUACCAAGGUACGAAAAUAACAUGUCCCUUGGCAGCGCAGCAAUGCGU	12.8 nM	322 nM			
UCGCUCGCAGAAAUGCGAGCGAGUUGCGAUACCAGCCCGGAAACGGGCCCUUGGCAGCGCACAUGAGGAUCACCCAUGUCAUGUU	17.4 nM	23.8 nM			
UGACAUUGCUCAGAUACCAGACAUGAGGAUCACCCAUGUACCAAGAGUACAAAUUAAAAUGUCCCUUGGCAGCUGAGCAAUGUCU	19.6 nM	483 nM			
UGAGAUCCUCAUGAUACCAGUGUACUACAUGAGGAUCACCCAUGUAGCAACAUCUGUAGACACCCUUGGCAGCAUGAGACCACGU			18.3 nM	23.7 nM	
UGGUACAUGAGGAUCACCCAUGUUCCAGAUACCAGACUCCCGGUGGUCCCUUGGCAGCUGGUGGUACAUGAGGAUCACCCAUGUG	30.4 nM	49.9 nM			
UGUAACAUGAGGAUCACCCAUGUGCACGAUACCAGCUUCGAAAGAGGCCCUUGGCAGCGUAUGCGUAAGCUGUAUAAUAUAUAUC			11.4 nM	13.6 nM	
UGUAUGUGAUUUGAUACCAGACCAACUGGUAAAACAUGAGGAUCACCCAUGUAAACUUGGGUCCCUUGGCAGCAAAUCGCAUACU			80.5 nM	10.9 nM	
UUCAGUACAACAGAUACCAGACAGUACUCUAAAUUGCAACAUGAGGAUCACCCAUGUAUAGUCCCUUGGCAGCUGUAAUGGGUGA			114 nM	174 nM	
UUCUACAUGAGGAUCACCCAUGUGGGUGAUACCAGCACUUUUUGGUGCCCUUGGCAGCACAUGAGAAUACCGUACGAUCGGUGAU			376 nM	615 nM	
UUUACAUGAGGAUCACCCAUGUGCCAUGAUACCAGACAUGAAAAUGUCCCUUGGCAGCAUGAAAGAUCCACGUCGGAAACGACGG			176 nM	308 nM	
UUUGAAAUAACAGAUACCAGCGUGUUAUAAAACAUGAGGAUCACCCAUGUAGUGAUCAAGCGCCCUUGGCAGCUGGUAUUUUAGG			85.4 nM	196 nM	
UUUGAUAGAACAGAUACCAGCGUGUUAUAAAACAUGAGGAUCACCCAUGUAGUGAUCAAGCGCCCUUGGCAGCUGGUUUGUUAGG			135 nM	182 nM	
UUUUUUAACAUGGCGUAUCGGAAAACCGAUACCAGUACAGAAAUGUACCCUUGGCAGCGGCGUUUUACAUGAGGAUCACCCAUGU	29.4 nM	193 nM			
UUUUUUAUCAUGGCGUAUCGGAAAACCGAUACCAGUACAGAAAUGUACCCUUGGCAGCGGCGUUUUACAUGAGGAUCACCCAUGU	14.5 nM	69.2 nM			
